Measured values taken from ChEMBL document CHEMBL1154198, “Chemical genetics of Plasmodium falciparum” (Nature, 2010).

How the values were obtained:
[1] = ST_JUDE: Cytotoxicity using luciferase to measure ATP as an indicator of the viability of human epithelial embryonic kidney cells (HEK293); type: toxicity, cell-based
Plasmodium falciparum [2] = assay: ST_JUDE: Cytotoxicity against Plasmodium falciparum 3D7; type: functional, organism-based
Summary of the method: (§1)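 Asexual P. falciparum grown in human erythrocytes, exposed to compounds for 72 h, and growth read as the DNA quantity in treated versus control cultures. Dose-response run at 12 concentrations from 10 μM to 5 nM.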

Plasmodium falciparum [3] = assay: ST_JUDE: Cytotoxicity against Plasmodium falciparum D10 transfected with yeast DHOD; type: functional, organism-based
Toxoplasma gondii = assay: ST_JUDE: Growth inhibition of to Toxoplasma gondii, in human U-2OS cells, as measured by luciferase.; type: functional, organism-based; details: RH, U2OS
Summary of the method: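 T. gondii parasites engineered to express luciferase; drug sensitivity read by luminescence.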

Trypanosoma brucei = assay: ST_JUDE: Cytotoxicity using luciferase to measure ATP as an indicator of the viability of Trypanosoma brucei; type: functional, organism-based
Plasmodium falciparum [4] = assay: ST_JUDE: Plasmodium falciparum 3D7 EC50 (uM) as measured by SYBR green dye; type: functional, organism-based
Plasmodium falciparum [5] = assay: ST_JUDE: Cytotoxicity against Plasmodium falciparum V1/S; type: functional, organism-based
Plasmodium falciparum [6] = assay: ST_JUDE: Plasmodium falciparum K1 EC50 (uM) as measured by SYBR green dye; type: functional, organism-based
[7] = ST_JUDE: Cytotoxicity using luciferase to measure ATP as an indicator of the viability of human epithelial hepatocellular carcinoma cells (HepG2); type: toxicity, cell-based
Plasmodium falciparum [8] = assay: ST_JUDE: Cytotoxicity against Plasmodium falciparum Dd2; type: functional, organism-based
Leishmania major = assay: ST_JUDE: Cytotoxicity using Alamar Blue to measure viability of Leishmania major; type: functional, organism-based
Summary of the method: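 L. major promastigotes; drug susceptibility read with Alamar Blue.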

Plasmodium falciparum [9] = assay: ST_JUDE: Cytotoxicity against Plasmodium falciparum K1; type: functional, organism-based; summary of the method: as §1
Plasmodium falciparum [10] = assay: ST_JUDE: Cytotoxicity against Plasmodium falciparum SB-A6; type: functional, organism-based
[11] = ST_JUDE: Cytotoxicity using luciferase to measure ATP as an indicator of the viability of human foreskin fibroblast cells (BJ); type: toxicity, cell-based
[12] = ST_JUDE: Cytotoxicity using luciferase to measure ATP as an indicator of the viability of human Burkitt''s lymphoma lymphoblast cells (Raji); type: toxicity, cell-based
Plasmodium falciparum [13] = assay: ST_JUDE: Cytotoxicity against Plasmodium falciparum W2; type: functional, organism-based

Structure (SMILES)	EC50 [1]	EC50 (Plasmodium falciparum [2])	EC50 (Plasmodium falciparum [3])	EC50 (Toxoplasma gondii)	EC50 (Trypanosoma brucei)	EC50 (Plasmodium falciparum [4])	EC50 (Plasmodium falciparum [5])	EC50 (Plasmodium falciparum [6])	EC50 [7]	EC50 (Plasmodium falciparum [8])	EC50 (Leishmania major)	EC50 (Plasmodium falciparum [9])	EC50 (Plasmodium falciparum [10])	EC50 [11]	EC50 [12]	EC50 (Plasmodium falciparum [13])
Cc1cc(C)nc(/N=C(\N)Nc2ccccc2O)n1	> 34200 nM	1430 nM	2880 nM	> 18700 nM	> 32800 nM	594 nM	978 nM	497 nM	> 34200 nM	908 nM	> 14600 nM	560 nM	2180 nM	> 34200 nM	> 34200 nM	5710 nM
CCOc1ccc2nc3cc(N)ccc3c(N)c2c1	> 32600 nM	1940 nM	2390 nM	> 17900 nM	7470 nM	1120 nM	2000 nM	582 nM	> 32600 nM	294 nM	> 14000 nM	1730 nM	2380 nM	17900 nM	> 32600 nM	758 nM
Fc1ccc(Nc2nc(NCc3ccco3)c3ccccc3n2)cc1	20000 nM	581 nM	1200 nM	13600 nM	12200 nM	673 nM	1910 nM	> 15000 nM	8250 nM	489 nM	2.9 nM	1120 nM	357 nM	20100 nM	14900 nM	354 nM
CC(CNC(=O)c1cn(C2CCCCC2)cc(C(=O)NC(C)(C)C)c1=O)c1ccccc1 (centres undefined)	> 52800 nM	321 nM	150 nM	> 28900 nM	> 50700 nM	93.7 nM	> 13600 nM	8050 nM	> 52800 nM	2180 nM	> 22600 nM	705 nM	109 nM	> 52800 nM	> 52800 nM	> 13600 nM
CCCO/C(O)=C1\C(C)=NC2=C(C(=O)CC(c3ccc(OC)c(OC)c3)C2)C1c1ccc(F)cc1 (centres undefined)	> 36300 nM	96.4 nM	58 nM	> 19900 nM	5920 nM	61.3 nM	155 nM	24 nM	> 36300 nM	95.2 nM	> 15600 nM	121 nM	60.3 nM	> 36300 nM	> 36300 nM	56.6 nM
Cc1c2[nH]c3ccccc3c2c2c([n+]1C)CC(C)(C)CC2	> 55500 nM	3190 nM	1350 nM	> 30400 nM	13600 nM	896 nM	3330 nM	1400 nM	> 55500 nM	921 nM	480 nM	3520 nM	1040 nM	> 55500 nM	> 55500 nM	154 nM
OC(CNC1CCCC1)Cn1c2ccccc2c2ccccc21 (centres undefined)	31500 nM	1690 nM	2690 nM	> 22200 nM	3410 nM	1080 nM	813 nM	163 nM	14800 nM	889 nM	> 17400 nM	620 nM	3170 nM	20300 nM	> 40600 nM	879 nM
CC(C)(C)c1cc(/N=N/C(=O)c2ccncc2)cc(C(C)(C)C)c1O	971 nM	602 nM	478 nM	2300 nM	1010 nM	545 nM	508 nM	496 nM	> 28400 nM	1010 nM	> 12200 nM	480 nM	462 nM	> 28400 nM	682 nM	1110 nM
Cc1cccc(N2CCN(Cc3cc(Br)ccc3O)CC2)c1C	> 27900 nM	372 nM	576 nM	> 15300 nM	> 26700 nM	425 nM	255 nM	153 nM	> 27900 nM	521 nM	> 11900 nM	178 nM	699 nM	> 27900 nM	> 27900 nM	> 7160 nM
COCCO/C(O)=C1\C(C)=NC2=C(C(=O)CC(c3ccc(OC)c(OC)c3)C2)C1c1ccccc1F (centres undefined)	> 39900 nM	498 nM	553 nM	> 21900 nM	> 38300 nM	717 nM	406 nM	551 nM	> 39900 nM	970 nM	> 17100 nM	314 nM	313 nM	> 39900 nM	> 39900 nM	1350 nM
CCCCCOc1ccc(N(C(C)=O)C2=C(N3CCOCC3)C(=O)c3ccccc3C2=O)cc1	> 36200 nM	75 nM	36.2 nM	> 19800 nM	1840 nM	327 nM	70 nM	208 nM	22600 nM	1470 nM	> 15500 nM	77.5 nM	59.6 nM	> 36200 nM	3260 nM	> 9290 nM
CCO/C(O)=C1\C(C)=NC2=C(C(=O)CC(c3ccc(OC)c(OC)c3)C2)C1c1cccc(C)c1 (centres undefined)	> 40600 nM	1100 nM	1360 nM	> 22300 nM	> 39000 nM	1020 nM	1180 nM	633 nM	> 40600 nM	2080 nM	> 17400 nM	950 nM	602 nM	> 40600 nM	> 40600 nM	816 nM
CC(C)NCC(O)Cn1c2ccc(Cl)cc2c2cc(Cl)ccc21 (centres undefined)	17700 nM	1800 nM	626 nM	> 22800 nM	861 nM	270 nM	4840 nM	140 nM	7620 nM	238 nM	> 17800 nM	477 nM	656 nM	> 41600 nM	20900 nM	122 nM
CCc1ccc(S(=O)(=O)NC2=C/C(=N\c3ccccc3OC)C(=O)c3ccccc32)cc1	9010 nM	954 nM	406 nM	> 21800 nM	1980 nM	277 nM	327 nM	150 nM	10300 nM	677 nM	> 17000 nM	377 nM	531 nM	6800 nM	2760 nM	> 10200 nM
CCCO/C(O)=C1\C(C)=NC2=C(C(=O)CC(c3ccc(OC)c(OC)c3)C2)C1c1ccccc1F (centres undefined)	35900 nM	111 nM	40.5 nM	> 22500 nM	6570 nM	50 nM	106 nM	51.7 nM	> 41100 nM	89.4 nM	> 17600 nM	82.5 nM	36.3 nM	1.8 nM	> 41100 nM	63.9 nM
Oc1ccc(Cl)cc1CN1CCN(c2cccc(C(F)(F)F)c2)CC1	> 35300 nM	1570 nM	1650 nM	> 19400 nM	> 33900 nM	2370 nM	855 nM	886 nM	> 35300 nM	1550 nM	> 15100 nM	476 nM	2130 nM	> 35300 nM	> 35300 nM	> 9070 nM
CCCO/C(O)=C1\C(C)=NC2=C(C(=O)CC(c3ccc(OC)c(OC)c3)C2)C1c1ccccc1C (centres undefined)	> 41300 nM	134 nM	68.5 nM	> 22600 nM	6570 nM	308 nM	98.2 nM	292 nM	> 41300 nM	89.8 nM	> 17700 nM	110 nM	56.5 nM	> 41300 nM	> 41300 nM	21.3 nM
CCN1/C(=C/c2cccc[n+]2C)Sc2ccc(OC)cc21	> 26200 nM	603 nM	1270 nM	> 14300 nM	3730 nM	480 nM	1080 nM	329 nM	> 26200 nM	748 nM	18.9 nM	784 nM	1550 nM	> 26200 nM	3160 nM	> 6720 nM
O=[N+]([O-])c1ccc(S(=O)(=O)N2CCN(C(=S)NCc3ccco3)CC2)cc1	> 31700 nM	261 nM	316 nM	> 17400 nM	> 30400 nM	185 nM	269 nM	132 nM	> 31700 nM	123 nM	> 13600 nM	252 nM	289 nM	> 31700 nM	> 31700 nM	300 nM
